Measurements gathered from unrelated publications.
Target: Ephrin type-B receptor 3 (EPHB3, Homo sapiens, UniProt P54753)
Residues used in one study (P54753 34-998): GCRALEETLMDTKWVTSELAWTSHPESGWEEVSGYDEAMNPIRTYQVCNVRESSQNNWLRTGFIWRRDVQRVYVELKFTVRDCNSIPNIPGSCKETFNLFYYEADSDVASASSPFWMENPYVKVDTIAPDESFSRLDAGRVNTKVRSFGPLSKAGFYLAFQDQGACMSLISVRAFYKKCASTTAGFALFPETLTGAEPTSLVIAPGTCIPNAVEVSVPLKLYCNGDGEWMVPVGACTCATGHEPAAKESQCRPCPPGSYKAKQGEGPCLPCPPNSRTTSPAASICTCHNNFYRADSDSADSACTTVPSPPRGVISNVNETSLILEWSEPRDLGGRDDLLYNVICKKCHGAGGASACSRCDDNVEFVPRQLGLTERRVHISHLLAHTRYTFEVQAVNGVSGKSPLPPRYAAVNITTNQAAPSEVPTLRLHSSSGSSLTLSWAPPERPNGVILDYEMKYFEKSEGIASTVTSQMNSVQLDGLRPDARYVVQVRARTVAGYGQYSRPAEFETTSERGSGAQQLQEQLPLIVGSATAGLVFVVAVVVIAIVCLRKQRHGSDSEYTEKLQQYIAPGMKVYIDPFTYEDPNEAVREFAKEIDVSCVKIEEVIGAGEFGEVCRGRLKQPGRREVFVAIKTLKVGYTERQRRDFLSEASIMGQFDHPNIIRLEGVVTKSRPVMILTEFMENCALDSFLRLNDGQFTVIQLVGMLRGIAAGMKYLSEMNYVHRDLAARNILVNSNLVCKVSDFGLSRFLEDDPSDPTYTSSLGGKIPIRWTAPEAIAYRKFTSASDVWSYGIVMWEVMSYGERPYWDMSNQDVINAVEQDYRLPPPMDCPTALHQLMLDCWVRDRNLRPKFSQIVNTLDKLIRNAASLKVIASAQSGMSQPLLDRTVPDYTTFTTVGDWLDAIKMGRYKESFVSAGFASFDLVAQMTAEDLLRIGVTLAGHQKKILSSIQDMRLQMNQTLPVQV

CCN1CCN(Cc2ccc(C(=O)Nc3ccc(C)c(Oc4ccc5c(c4)CC(=O)N5)c3)cc2C(F)(F)F)CC1
remaining binding (binding, competition with immobilised ligand; 1 µM): 100%

c1cncc(-c2cccc(Nc3nccc(NC4CCCCC4)n3)c2)c1
remaining binding (binding, competition with immobilised ligand; 10 µM): 89%

O=C(NCC1CCOCC1)c1n[nH]cc1NC(=O)c1c(F)cccc1F
remaining binding (binding, competition with immobilised ligand; 1 µM): 100%

CN(CCCC(F)(F)F)c1nccc(-c2cnn3ncccc23)n1
remaining binding (binding; 1 µM): 87%

CCS(=O)(=O)c1cc2cc(C[C@@](O)(CC(C)(C)c3ccc(F)cc3C(N)=O)C(F)(F)F)[nH]c2cn1
remaining binding (cell-free assay, competition with immobilised ligand; 1 µM): 92%

C=CC(=O)N1CCC(C(=O)NCC(=O)N2CCN(c3nc(-c4cnc(N)nc4C(F)F)nc(N4CCOCC4)n3)CC2)CC1
remaining binding (binding, competition with immobilised ligand; 1 µM): 98%

O=C(NCCCN1CCOCC1)c1ccc(Nc2ncc(Cl)c(-c3ccc(Cl)s3)n2)cc1
remaining binding (binding, competition with immobilised ligand; 1 µM): 95%

Cc1c(C(=O)O)cc(-c2ccc(C3CCNCC3)cc2)c2ccc(-c3ccc(C(F)(F)F)cc3)cc12
remaining binding (cell-free assay, competition with immobilised ligand; 1 µM): 100%

COc1cnc(Nc2cccc(S(N)(=O)=O)c2)nc1N1CCN(c2ccccc2)CC1
remaining binding (binding, competition with immobilised ligand; 1 µM): 100%

COc1ccc2c(c1)O[C@@H](c1ccc(OC)c(OC)c1)C[C@H]2NC(=O)C1(c2ccc3c(c2)OC(F)(F)O3)CC1
remaining binding (cell-free assay, competition with immobilised ligand; 1 µM): 90%

c1cnn2ncc(-c3ccnc(N4CCC45COC5)n3)c2c1
remaining binding (binding; 1 µM): 87%

COc1ncc2cc3ccccc3nc2c1C#N
remaining binding (cell-free assay, competition with immobilised ligand; 5 µM): 1.4%

F[C@@H]1CCN(c2nccc(-c3cnn4ncccc34)n2)C1
remaining binding (binding; 1 µM): 77%

COCCOc1nc(-c2ccc(Cl)nc2)nc2c1CN(C(=O)c1ncn3ccccc13)CC2
remaining binding (cell-free assay, competition with immobilised ligand; 0.1 µM): 100%

C[C@H]1CCN(c2nccc(-c3cnn4ncccc34)n2)C1
remaining binding (binding; 1 µM): 100%

O=C(NCCCC1CCCCC1)c1ccc(CNC(=O)c2cnn(-c3ccccc3)c2C(F)(F)F)cc1
remaining binding (cell-free assay, competition with immobilised ligand; 0.1 µM): 79%

CN(C)c1nccc(-c2cnn3ncccc23)n1
remaining binding (binding; 1 µM): 88%

CNC(=O)Nc1ccc2c(c1)CC[C@@]21OC(=O)N(CC(=O)N(Cc2ccc(F)cc2)[C@@H](C)C(F)(F)F)C1=O
remaining binding (cell-free assay, competition with immobilised ligand; 1 µM): 80%

Cc1cnc(Nc2ccc(C(=O)N3CCC(N4CCCC4)CC3)cc2)nc1-c1cc2ccccc2s1
remaining binding (binding, competition with immobilised ligand; 1 µM): 77%

N[C@@H]1CCN(c2nccc(-c3cnn4ncccc34)n2)C1
remaining binding (binding; 1 µM): 100%
